Laboratory results from ChEMBL document CHEMBL1938297, “Synthesis, radiofluorination and pharmacological evaluation of a fluoromethyl spirocyclic PET tracer for central σ1 receptors and comparison with fluoroalkyl homologs” (Bioorg Med Chem, 2012).

Legend:
[1] = test system: Femur; assay: Biodistribution in CD1 mouse flushed femur at 300 kBq, iv after 60 mins by gamma counting; type: ADME, organism-based; conditions: in vivo, 1 h
Outline: (§1)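 Female CD-1 mice received [18F]1 (300 kBq) i.v.; 3–6 animals per time point anesthetized at 5, 30, 60 or 120 min p.i., blood and urine collected, animals euthanized by cervical dislocation, organs dissected and weighed. Radioactivity counted in a calibrated gamma counter; % ID/g = tissue counts / initial dose counts / tissue weight; means with SD.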

[2] = test system: Brain; assay: Biodistribution in CD1 mouse brain at 300 kBq, iv after 120 mins by gamma counting; type: ADME, organism-based; conditions: in vivo, 2 h; outline: as §1
[3] = test system: Mus musculus; assay: Biodistribution in CD1 mouse large intestine at 300 kBq, iv after 120 mins by gamma counting; type: ADME, organism-based; conditions: in vivo, 2 h
Outline: (§2)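 Female CD-1 mice received the 18F tracer iv at 300 kBq in 0.9% NaCl containing 5% ethanol; 3–6 animals per time point (5, 30, 60, 120 min p.i.). Animals anaesthetized, blood and urine collected, killed by cervical luxation, organs dissected and weighed, counted in calibrated gamma counter. %ID/g = tissue counts / initial dose counts / tissue weight; mean with SD.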

[4] = Biodistribution in CD1 mouse intestinal content at 300 kBq, iv after 120 mins by gamma counting; type: ADME, organism-based, Intestine; conditions: in vivo, 2 h; outline: as §2
[5] = test system: Liver; assay: Biodistribution in CD1 mouse liver at 300 kBq, iv after 120 mins by gamma counting; type: ADME, organism-based; conditions: in vivo, 2 h; outline: as §2
[6] = test system: Urinary bladder; assay: Biodistribution in CD1 mouse bladder at 300 kBq, iv after 120 mins by gamma counting; type: ADME, organism-based; conditions: in vivo, 2 h; outline: as §1
[7] = test system: Spleen; assay: Biodistribution in CD1 mouse spleen at 300 kBq, iv after 120 mins by gamma counting; type: ADME, organism-based; conditions: in vivo, 2 h; outline: as §2
[8] = test system: Mus musculus; assay: Biodistribution in CD1 mouse eye at 300 kBq, iv after 120 mins by gamma counting; type: ADME, organism-based; conditions: in vivo, 2 h; outline: as §1
[9] = Chemical stability of the compound in phosphate-saline solution at pH 7.2 assessed as compound remaining after 2 hrs by radio-HPLC/TLC analysis; type: physicochemical; conditions: read-out: Stability
Outline: (§3)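 Radiotracer incubated 120 min at 40 °C in 0.9% NaCl (pH 7.2), phosphate-saline (0.1 M sodium phosphate, 0.15 M NaCl, pH 7.2) or 0.01 M TRIS–HCl (pH 7.4 at 21 °C). Aliquots were taken at set times and analysed by radio-TLC on silica and by gradient radio-HPLC on RP-18 (MeCN/20 mM ammonium acetate, 254 nm), giving % unchanged tracer; n = 2.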

[10] = Chemical stability of the compound in 0.01 M Tris-HCl at pH 7.4 assessed as compound remaining after 2 hrs by radio-HPLC/TLC analysis; type: physicochemical; conditions: read-out: Stability; outline: as §3
[11] = Octanol-phosphate buffer partition coefficient, log D of the compound at pH 7.2 by shake-flask method; type: physicochemical
Outline: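 Shake-flask distribution of the radioligand between n-octanol and aqueous buffer at pH 7.2, either phosphate buffer or phosphate-saline; n = 3.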

[12] = test system: Brain; assay: Drug metabolism in CD1 mouse brain homogenates assessed as radiometabolites at 191 MBq, iv after 60 mins by radio-HPLC/TLC analysis; type: ADME, organism-based; conditions: in vivo, 1 h
Outline: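 Female CD-1 mice were injected with the radiotracer via the tail vein and killed at 30 or 60 min p.i. Whole brains (n = 2 per time) were homogenised in 50 mM TRIS–HCl pH 7.4 at 4 °C and extracted twice with ice-cold acetonitrile. Concentrated extracts were analysed by radio-HPLC and radio-TLC to give % parent versus radiometabolites.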

[13] = test system: Mus musculus; assay: Biodistribution in CD1 mouse facial nucleus in brain saggital section at 24 MBq, iv at 45 mins by autoradiography; type: ADME, organism-based; conditions: in vivo, 0.75 h
Outline: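 Female CD-1 mouse given [18F]1 (24 MBq) i.v. and sacrificed at 45 min. Brain hemispheres frozen in isopentane (−35 °C), cut into 12 µm sagittal cryosections, thaw-mounted, air-dried and exposed to 18F-sensitive storage phosphor screens. Anterior olfactory bulb served as nontarget region for target-to-nontarget ratios.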

[14] = test system: Mus musculus; assay: Biodistribution in CD1 mouse thalmic nuclei in brain saggital section at 24 MBq, iv at 45 mins by autoradiography; type: ADME, organism-based; conditions: in vivo, 0.75 h
Outline: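 Ex vivo autoradiography: female CD-1 mouse given 18F tracer iv (24 MBq), killed 45 min p.i.; brain hemispheres frozen in isopentane (−35 °C), 12 µm sagittal cryostat sections thaw-mounted, air-dried and exposed to 18F-sensitive phosphor screens. Regional uptake compared with anterior olfactory bulb as nontarget region (target-to-nontarget ratio).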

[15] = test system: Stomach; assay: Biodistribution in CD1 mouse stomach at 300 kBq, iv after 5 mins by gamma counting; type: ADME, organism-based; conditions: in vivo; outline: as §2
[16] = test system: Mus musculus; assay: Biodistribution in CD1 mouse large intestine at 300 kBq, iv after 5 mins by gamma counting; type: ADME, organism-based; conditions: in vivo; outline: as §2
[17] = test system: Liver; assay: Biodistribution in CD1 mouse liver at 300 kBq, iv after 5 mins by gamma counting; type: ADME, organism-based; conditions: in vivo; outline: as §2
[18] = test system: Urinary bladder; assay: Biodistribution in CD1 mouse bladder at 300 kBq, iv after 5 mins by gamma counting; type: ADME, organism-based; conditions: in vivo; outline: as §1
[19] = test system: Mus musculus; assay: Biodistribution in CD1 mouse thymus at 300 kBq, iv after 5 mins by gamma counting; type: ADME, organism-based; conditions: in vivo; outline: as §2
[20] = test system: Mus musculus; assay: Biodistribution in CD1 mouse adrenals at 300 kBq, iv after 5 mins by gamma counting; type: ADME, organism-based, Adrenal gland; conditions: in vivo; outline: as §1
[21] = test system: Femur; assay: Biodistribution in CD1 mouse flushed femur at 300 kBq, iv after 5 mins by gamma counting; type: ADME, organism-based; conditions: in vivo; outline: as §1
[22] = test system: Mus musculus; assay: Biodistribution in CD1 mouse fat at 300 kBq, iv after 5 mins by gamma counting; type: ADME, organism-based, Adipose tissue; conditions: in vivo; outline: as §1
[23] = test system: Brain; assay: Biodistribution in CD1 mouse brain at 300 kBq, iv after 30 mins by gamma counting; type: ADME, organism-based; conditions: in vivo, 0.5 h; outline: as §1
[24] = test system: Mus musculus; assay: Biodistribution in CD1 mouse large intestine at 300 kBq, iv after 30 mins by gamma counting; type: ADME, organism-based; conditions: in vivo, 0.5 h; outline: as §2
[25] = test system: Kidney; assay: Biodistribution in CD1 mouse kidney at 300 kBq, iv after 30 mins by gamma counting; type: ADME, organism-based; conditions: in vivo, 0.5 h; outline: as §2
[26] = Biodistribution in CD1 mouse urine at 300 kBq, iv after 30 mins by gamma counting; type: ADME, organism-based; conditions: in vivo, 0.5 h
Outline: (§4)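 Female CD-1 mice received 300 kBq of the radiotracer i.v.; 3–6 animals per time point were anaesthetised at 5, 30, 60 or 120 min p.i. Blood and urine were collected, animals were killed by cervical dislocation, and organs were dissected and weighed. Activity was counted in a calibrated gamma counter and expressed as % injected dose per g wet tissue, mean with SD.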

[27] = test system: Mus musculus; assay: Biodistribution in CD1 mouse adrenals at 300 kBq, iv after 30 mins by gamma counting; type: ADME, organism-based, Adrenal gland; conditions: in vivo, 0.5 h; outline: as §1
[28] = test system: Muscle tissue; assay: Biodistribution in CD1 mouse muscle at 300 kBq, iv after 30 mins by gamma counting; type: ADME, organism-based; conditions: in vivo, 0.5 h; outline: as §2
[29] = test system: Mus musculus; assay: Biodistribution in CD1 mouse fat at 300 kBq, iv after 30 mins by gamma counting; type: ADME, organism-based, Adipose tissue; conditions: in vivo, 0.5 h; outline: as §1
[30] = test system: Brain; assay: Biodistribution in CD1 mouse brain at 300 kBq, iv after 60 mins by gamma counting; type: ADME, organism-based; conditions: in vivo, 1 h; outline: as §1
[31] = test system: Stomach; assay: Biodistribution in CD1 mouse stomach at 300 kBq, iv after 60 mins by gamma counting; type: ADME, organism-based; conditions: in vivo, 1 h; outline: as §2
[32] = test system: Mus musculus; assay: Biodistribution in CD1 mouse large intestine at 300 kBq, iv after 60 mins by gamma counting; type: ADME, organism-based; conditions: in vivo, 1 h; outline: as §2
[33] = test system: Urinary bladder; assay: Biodistribution in CD1 mouse bladder at 300 kBq, iv after 60 mins by gamma counting; type: ADME, organism-based; conditions: in vivo, 1 h; outline: as §1
[34] = test system: Mus musculus; assay: Biodistribution in CD1 mouse thymus at 300 kBq, iv after 60 mins by gamma counting; type: ADME, organism-based; conditions: in vivo, 1 h; outline: as §4

`[18F]CC1OC2(CCN(Cc3ccccc3)CC2)c2ccccc21` (centres undefined) gave a Drug uptake [1] of 1.18 % ID/g, a Drug uptake [2] of 2.7 % ID/g and a Drug uptake [3] of 1.46 % ID/g. For the same compound, the Drug uptake [4] was 1.96 % ID/g, the Drug uptake [5] was 3.95 % ID/g and the Drug uptake [6] was 5.58 % ID/g. It also gave a Drug uptake [7] of 4.84 % ID/g, a Drug uptake [8] of 1.53 % ID/g and a remaining at 2 h [9] of 96.5%. For the same compound, the remaining at 2 h [10] was 100%, the logD [11] was 2.45 and the Drug metabolism [12] was “Active”. For the same compound, the Drug uptake [13] was “Active”, the Drug uptake [14] was “Active” and the Drug uptake [15] was 2.62 % ID/g. The Drug uptake [16] was 0.91 % ID/g, the Drug uptake [17] was 5.31 % ID/g and the Drug uptake [18] was 1.51 % ID/g. The Drug uptake [19] was 3.61 % ID/g, the Drug uptake [20] was 13.29 % ID/g and the Drug uptake [21] was 2.09 % ID/g. It also gave a Drug uptake [22] of 1.12 % ID/g, a Drug uptake [23] of 4.56 % ID/g and a Drug uptake [24] of 1.28 % ID/g. For the same compound, the Drug uptake [25] was 9.61 % ID/g, the Drug uptake [26] was 46.35 % ID/g and the Drug uptake [27] was 13.39 % ID/g. The Drug uptake [28] was 1.67 % ID/g, the Drug uptake [29] was 1.82 % ID/g and the Drug uptake [30] was 2.99 % ID/g. The Drug uptake [31] was 1.77 % ID/g, the Drug uptake [32] was 0.92 % ID/g and the Drug uptake [33] was 1.42 % ID/g. The Drug uptake [34] was 2.5 % ID/g.
